According to ChEMBL document CHEMBL4038268, “Methylpyrrole inhibitors of BET bromodomains” (Bioorg Med Chem Lett, 2017):
Activity calls are given as the source filed them. The rule behind the calls is not given here.

Assays:
[1] = target: T1, Bromodomain-containing protein 4 (Homo sapiens, UniProt O60885); assay: Binding affinity to His-tagged BRD4 BD1-BD2 (K57 to K550 residues) (unknown origin) after 1 hr by Alexa-647-conjugated probe based TR-FRET assay
[2] = target: T1, Bromodomain-containing protein 4; assay: Inhibition of BRD4 (unknown origin) expressed in human H1299 cells co-expressing HPV16-LCR/E2 after 24 hrs by Bright Glo-luciferase reporter gene assay; format: cell-based
Outline: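 Target-engagement reporter in an H1299-derived line carrying a stably integrated E2 expression cassette and an HPV-LCR-driven luciferase reporter. The read-out is BRD4-dependent E2-mediated transcriptional repression. EC50 is the mean of two measurements.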

MX1 = assay: Antiproliferative activity against human MX1 cells incubated over 72 hrs by Cell Titre Glo luminescence assay; format: functional, cell-based; conditions: MX1, 72 h
Outline: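 Triple-negative breast cancer line MX-1 grown 3 days with compound. Proliferation read with the CellTiter-Glo kit. EC50 is the mean of two measurements.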

Liver = assay: Unbound intrinsic clearance in mouse liver microsomes; format: ADME, microsome
[3] = Permeability of the compound; format: physicochemical; conditions: not told; read-out: permeability
[4] = target: T1, Bromodomain-containing protein 4; assay: Binding affinity to Ile,Leu,Val,Met-[13C-methyl]-labelled BRD4 BD2 (352 to 457 residues) (unknown origin) expressed in Escherichia coli BL21 (DE3) by NMR method
[5] = Oral bioavailability in mouse at 10 mg/kg; format: ADME, organism-based; conditions: in vivo
Mus musculus = assay: Unbound AUC in mouse at 10 mg/kg, po; format: ADME, organism-based; conditions: in vivo
[6] = Half life in mouse at 3 mg/kg, iv; format: ADME, organism-based; conditions: in vivo

| SMILES | Ki [1] | EC50 [2] | further results |
| --- | --- | --- | --- |
| Cc1[nH]c(-c2ccccc2Oc2ccccc2)c2c1C(=O)NCC2 | 340 nM | 280 nM |  |
| Cc1[nH]c(-c2cc(N)ccc2Oc2ccccc2)cc1C(N)=O | 420 nM | 880 nM |  |
| Cc1[nH]c(-c2cc(S(C)(=O)=O)ccc2Oc2ccc(F)cc2F)c2cn[nH]c(=O)c12 | 77 nM | 750 nM | EC50 (MX1): 390 nM; CL free (Liver): 617 mL/min/kg; Papp [3]: 12 ×10⁻⁶ cm/s |
| CCOC(=O)c1[nH]c(C)c2c1CCCC2=O | 25000 nM |  | Activity [4]: Active |
| Cn1cc(-c2cc(CS(C)(=O)=O)ccc2Oc2ccc(F)cc2F)c2cc[nH]c(=O)c21 | 11 nM | 40 nM | CL free (Liver): 400 mL/min/kg; Papp [3]: 40 ×10⁻⁶ cm/s |
| Cc1[nH]c(-c2ccccc2)cc1C(N)=O | 12000 nM |  |  |
| Cc1[nH]c(-c2cc(S(C)(=O)=O)ccc2Oc2ccc(F)cc2F)cc1C(N)=O | 2200 nM | 4500 nM | EC50 (MX1): 3200 nM; CL free (Liver): 100 mL/min/kg |
| Cc1[nH]c(-c2ccccc2Nc2ccccc2)cc1C(N)=O | 450 nM | 2800 nM |  |
| Cc1[nH]c(-c2cc(NS(C)(=O)=O)ccc2Oc2ccc(F)cc2F)c2c1C(=O)NCC2 | 84 nM | 420 nM |  |
| Cc1[nH]c(-c2ccccc2N)cc1C(N)=O | 22000 nM | > 10000 nM | EC50 (MX1): > 10000 nM |
| Cc1[nH]c(-c2ccccc2Oc2ccccc2)c2c1C(=O)CCC2 | 440 nM | 280 nM |  |
| Cc1[nH]c(-c2ccccc2Oc2ccccc2)cc1C(N)=O | 270 nM | 450 nM |  |
| Cc1[nH]c(-c2ccccc2Oc2ccc(Cl)cc2)cc1C(N)=O | 410 nM | 280 nM |  |
| Cc1[nH]c(-c2cc(NS(C)(=O)=O)ccc2Oc2ccccc2)c2cn[nH]c(=O)c12 | 30 nM | 180 nM |  |
| COC(=O)c1ccc(Oc2ccccc2)c(-c2[nH]c(C)c3c2CCCC3=O)c1 | 91 nM | 2000 nM |  |
| CCS(=O)(=O)Nc1ccc(Oc2ccc(F)cc2F)c(-c2cn(C)c3c(=O)[nH]ccc23)c1 | 11 nM |  |  |
| Cc1[nH]c(-c2c(N)cccc2Oc2ccccc2)cc1C(N)=O | 1600 nM | 2100 nM |  |
| CCS(=O)(=O)Nc1ccc(Oc2ccccc2)c(-c2[nH]c(C)c3c(=O)[nH]ncc23)c1 | 10 nM | 75 nM | EC50 (MX1): 52 nM; CL free (Liver): 800 mL/min/kg; Papp [3]: 9.5 ×10⁻⁶ cm/s |
| CC(=O)c1cc(-c2ccccc2N)[nH]c1C | 21000 nM |  | Activity [4]: Active |

| SMILES | Ki [1] | EC50 [2] | further results |
| --- | --- | --- | --- |
| Cc1[nH]c(-c2cc(N)ccc2Oc2ccccc2)c2c1C(=O)CCC2 | 210 nM | 300 nM | EC50 (MX1): 230 nM |
| Cc1[nH]c(-c2cc(NS(C)(=O)=O)ccc2Oc2ccccc2)c2c1C(=O)NCC2 | 41 nM | 120 nM |  |
| Cn1cc(-c2ccccc2Oc2ccccc2)c2cc[nH]c(=O)c21 | 120 nM | 1100 nM | EC50 (MX1): 580 nM; CL free (Liver): 106700 mL/min/kg; Papp [3]: 13 ×10⁻⁶ cm/s |
| Cc1[nH]c(-c2ccccc2N)c2c1C(=O)CCC2 | 9500 nM | 7100 nM |  |
| CCNC(=O)c1ccc(Oc2ccccc2)c(-c2[nH]c(C)c3c2CCCC3=O)c1 | 250 nM | 1400 nM | EC50 (MX1): 1400 nM |
| COC(=O)C[C@@H]1N=C(c2ccc(Cl)cc2)c2c(sc(C)c2C)-n2c(C)nnc21 | 17 nM |  |  |
| CCS(=O)(=O)Nc1ccc(Oc2ccc(F)cc2)c(-c2cn(C)c3c(=O)[nH]ccc23)c1 | 5.5 nM | 47 nM | bioavailability [5]: 33%; fAUC (Mus musculus): 0.06 µM·h; half-life [6]: 5.6 h |
| Cc1[nH]c(-c2cc(NS(C)(=O)=O)ccc2Oc2ccc(F)cc2F)cc1C(N)=O | 370 nM | 2300 nM |  |
| Cc1[nH]c(-c2ccccc2Oc2ccccc2)c2cc[nH]c(=O)c12 | 450 nM | 700 nM |  |
| Cn1cc(-c2cc(S(C)(=O)=O)ccc2Oc2ccccc2)c2cc[nH]c(=O)c21 | 17 nM | 91 nM |  |
| Cc1[nH]c(-c2ccccc2Oc2ccccc2)c2cn[nH]c(=O)c12 | 37 nM | 220 nM |  |
| Cc1[nH]c(-c2cc(S(C)(=O)=O)ccc2Oc2ccc(F)cc2F)c2c1C(=O)CCC2 | 460 nM | 1400 nM | EC50 (MX1): 570 nM; CL free (Liver): 1400 mL/min/kg |
| Cc1[nH]c(-c2cc(NS(C)(=O)=O)ccc2Oc2ccc(F)cc2F)c2cn[nH]c(=O)c12 | 16 nM | 280 nM | EC50 (MX1): 92 nM; CL free (Liver): > 250 mL/min/kg; Papp [3]: 6.1 ×10⁻⁶ cm/s |
| Cn1cc(-c2cc(NS(C)(=O)=O)ccc2Oc2ccc(F)cc2F)c2cc[nH]c(=O)c21 | 17 nM | 46 nM |  |
| Cc1[nH]c(-c2cc(NS(C)(=O)=O)ccc2Oc2ccccc2)cc1C(N)=O | 280 nM | 1400 nM |  |
| Cc1[nH]c(-c2cc(NS(C)(=O)=O)ccc2Oc2ccccc2)c2nc[nH]c(=O)c12 | 150 nM | 410 nM |  |
| Cc1[nH]c(-c2ccccc2Oc2ccccc2)c2nc[nH]c(=O)c12 | 1100 nM | 1600 nM | EC50 (MX1): 1200 nM; CL free (Liver): > 6170 mL/min/kg; Papp [3]: 100 ×10⁻⁶ cm/s |
| Cc1[nH]c(-c2cc(NS(C)(=O)=O)ccc2Oc2ccc(F)cc2F)c2c1C(=O)CCC2 | 97 nM | 75 nM |  |
